In PMC4338372 (FEBS Open Bio, 2015):

B1: ELMO1–727: wild type (murine) ELMO1 protein (protein)
chain: MPPPSDIVKVAIEWPGAYPKLMEIDQKKPLSAIIKEVCDGWSLANHEYFALQHADSSNFYITEKNRNEIKNGTILRLTTSPAQNAQQLHERIQSSSMDAKLEALKDLASLSRDVTFAQEFINLDGISLLTQMVESGTERYQKLQKIMKPCFGDMLSFTLTAFVELMDHGIVSWDTFSVAFIKKIASFVNKSAIDISILQRSLAILESMVLNSHDLYQKVAQEITIGQLIPHLQGTDQEIQTYTIAVINALFLKAPDERRQEMANILAQKQLRYIILTHVIRAQRAINNEMAHQLYVLQVLTFNLLEDRMMTKMDPQDQAQRDIIFELRRIAFDAESEPNNSSGSMEKRKSMYTRDYKKLGFINHVNPAMDFTQTPPGMLALDNMLYFAKHHQDAYIRIVLENSSREDKHECPFGRSSIELTKMLCEILKVGELPSETCNDFHPMFFTHDRSFEEFFCICIQLLNKTWKEMRATSEDFNKVMQVVKEQVMRALTTKPSSLDQFKSKLQNLSYTEILKIRQSERMNQEDFQSRPILELKEKIQPEILELIKQQRLNRLVEGTCFRKLNARRRQDKFWYCRLSPNHKVLHYGDLEESPQGEVPHDSLQDKLPVADIKAVVTGKDCPHMKEKGALKQNKEVLELAFSILYDSNCQLNFIAPDKHEYCIWTDGLNALLGKDMMSDLTRNDLDTLLSMEIKLRLLDLENIQIPDAPPPIPKEPSNYDFVYDCN
modifications: left off: 6His (TEV cleavable), end not stated, kept
B2: ELMO532–727: C-terminal domain of ELMO1 with the polyproline motif (protein)
chain: PILELKEKIQPEILELIKQQRLNRLVEGTCFRKLNARRRQDKFWYCRLSPNHKVLHYGDLEESPQGEVPHDSLQDKLPVADIKAVVTGKDCPHMKEKGALKQNKEVLELAFSILYDSNCQLNFIAPDKHEYCIWTDGLNALLGKDMMSDLTRNDLDTLLSMEIKLRLLDLENIQIPDAPPPIPKEPSNYDFVYDCN
modifications: left off: 6His (TEV cleavable), end not stated, kept
B3: ELMO532–707: C-terminal domain of ELMO1 without the polyproline motif (protein)
chain: PILELKEKIQPEILELIKQQRLNRLVEGTCFRKLNARRRQDKFWYCRLSPNHKVLHYGDLEESPQGEVPHDSLQDKLPVADIKAVVTGKDCPHMKEKGALKQNKEVLELAFSILYDSNCQLNFIAPDKHEYCIWTDGLNALLGKDMMSDLTRNDLDTLLSMEIKLRLLDLENIQIP
modifications: left off: 6His (TEV cleavable), end not stated, kept

Legend:
[1] = molecular target: SH3 domain of Hck (SH3Hck) (Homo sapiens, UniProt P08631); assay: Pull-down of 6His-ELMO1 constructs on immobilized GST-SH3Hck; assay type: binding; conditions: bacterially expressed 6His-ELMO1; 1 h at 4 °C; anti-polyHistidine western blot
In short: (§1)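 GST-tagged SH3 domains (Hck residues 77–141; human DOCK180 residues 9–69) and 6His-ELMO1 (wild type 1–727, 532–727 and 532–707) were made in E. coli BL21(DE3) (1 mM IPTG, LB, 3 h, 37 °C). ELMO1 was purified by Ni–NTA and gel filtration, GST fusions on glutathione resin. ELMO1 was incubated with resin-bound SH3 (1 mg/ml) for 1 h at 4 °C in pH 7.5 Hepes buffer. Beads were washed three times, eluted denaturing, and analysed by SDS–PAGE and anti-His immunoblot.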

[2] = system: SH3 domain of DOCK180 (SH3DOCK); assay: Pull-down of 6His-ELMO1 constructs on immobilized GST-SH3DOCK; assay type: binding, human; conditions: bacterially expressed 6His-ELMO1; 1 h at 4 °C; anti-polyHistidine western blot
In short: as §1

CLIP-SH3Hck = assay: FRET of SNAP-ELMO1 constructs and CLIP-SH3Hck in HEK293T cells by flow cytometry; assay type: cell-based; conditions: HEK293T co-transfected with CLIP-SH3Hck; control CLIP-SH3Hck alone
SH3Hck = assay: Solid-phase enzyme immunoassay; assay type: binding; conditions: preliminary solid-phase enzyme immunoassay; data not shown

SH3 domain of Hck (SH3Hck), sequence (P08631 77-141): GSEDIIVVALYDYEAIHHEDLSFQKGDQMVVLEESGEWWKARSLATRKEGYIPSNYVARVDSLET

Molecule | pull-down by immobilized GST-SH3Hck [1] | pull-down by immobilized GST-SH3DOCK [2] | median FRET intensity compared to control cells (CLIP-SH3Hck) | dissociation rate of SH3Hck (SH3Hck)
B1 | successfully pulled-down | successfully pulled-down | – | –
B2 | specifically pulled-down | efficiently pulled-down | significantly higher median FRET intensity compared to control cells | ten-micromolar range
B3 | – | efficiently pulled-down | – | –
